Five molecules from article PMC3787769 (The Journal of General Physiology, 2013) can be followed below.

Experiment [1] has as its system ANO 1. It is filed as cell-based, rat. The conditions noted are these: for Effect on ANO 1 current density (channel activation): bath application of 20 µM TFP or 50 µM J-8 for 10–70 min. The method, boiled down:
(§1)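 HEK 293 cells transiently transfected with rat ANO with C-terminal YFP tag; cells of similar YFP intensity recorded whole-cell. Bath (mM): 150 CsCl, 10 HEPES, 10 EGTA, pH 7.4. Pipette: 150 mM Cl−, 10 mM HEDTA, 10 mM HEPES, pH 7.0, free Ca2+ 0.7–62 µM. Ramps −80 to +80 mV (1 s), every 15 s from 2 min after breakthrough; current density in pA/pF.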

In experiment [2] the test system is ANO 2. It is filed as cell-based, rat. The conditions noted are these: for Effect on ANO 2 current density (channel activation): bath application of 20 µM TFP or 50 µM J-8 for 10–70 min. The procedure, abridged: as §1
Experiment [3] has as its target CaM (Bos taurus, UniProt P62157). Put plainly: Badan fluorescence peptide-binding assay with CaM. Particulars: 3 µM peptide, 1.5 µM CaM, free Ca2+ 0.007 to 10 µM.
For experiment [4], the target named is Badan-labeled ANO 1 RCBM peptide, mutant m2,6 (rat). As to the kind of experiment: other fluorescence titration.
The target in experiment [5] is Badan-labeled ANO 2 RCBM peptide, mutant m15,20 (rat). As to the kind of experiment: other fluorescence titration.
Experiment [6] concerns the target Badan-labeled ANO 1 RCBM peptide, mutant m15,20 (rat). Put plainly: other fluorescence titration.
Experiment [7] deals with Badan-labeled ANO 2 RCBM peptide, mutant m2,6 (rat). Put plainly: other fluorescence titration.

Consider `NCCCCCCCCNS(=O)(=O)c1cccc2c(I)cccc12` [J-8], for which, in experiment [1], the “Effect on ANO 1 current density (channel activation)” value was “did not significantly reduce”. Further, in experiment [2], the “Effect on ANO 2 current density (channel activation)” value is “did not significantly reduce”.
As to `CN1CCN(CCCN2c3ccccc3Sc3ccc(C(F)(F)F)cc32)CC1` [TFP, trifluoperazine], the “Effect on ANO 1 current density (channel activation)” value in experiment [1] was “did not significantly reduce”. The “Effect on ANO 2 current density (channel activation)” value in experiment [2] is reported as “did not significantly reduce”.
As to `CN[C@@H]1C[C@H]2O[C@@](C)([C@@H]1OC)n1c3ccccc3c3c4c(c5c6ccccc6n2c5c31)C(=O)NC4` [staurosporine], the “Effect on ANO 1 channel activation or inactivation” value in experiment [1] (0.2–2 µM, 5–50 min, applied to the bath solution, 6 cells, unpublished data) is “did not detect any effect”. Further, the “Effect on ANO 2 channel activation or inactivation” value in experiment [2] (0.2–2 µM, 5–50 min, applied to the bath solution, 18 cells, unpublished data) is reported as “did not detect any effect”.
For RKLEYEEEASYGVFYKEQPIDEVRK [ANO ctrl], in experiment [3], the “CaM binding of Badan-labeled peptide (Ca2+-dependent change of emission spectra)” value is “completely abolished CaM binding”.
For “wild-type calmodulin (wt CaM), purchased (from UniProt P0DP23 1-149) (natural protein)”, the EC50 of free Ca^2+ for CaM binding in experiment [4] came to 12 µM; in experiment [5], 0.6 µM; in experiment [6], 15.2 µM; in experiment [7], 6 µM.
